Assays:
[1] = biological target: T1, Somatostatin receptor type 3 (Homo sapiens, UniProt P32745); assay: Binding affinity to human SST3 receptor
[2] = biological target: Somatostatin receptor type 1 (Rattus norvegicus, UniProt P28646); assay: Displacement of [125I]SRIF-14 from rat cortex membrane SST1 receptor
V79 = assay: Genotoxicity against chinese hamster V79 cells by micronucleus test; type: toxicity, cell-based, Cricetulus griseus
D(2) dopamine receptor = D(2) dopamine receptor (Homo sapiens, UniProt P14416); assay: Binding affinity to dopamine D2 receptor
D(2) dopamine receptor, sequence (P14416 whole entry): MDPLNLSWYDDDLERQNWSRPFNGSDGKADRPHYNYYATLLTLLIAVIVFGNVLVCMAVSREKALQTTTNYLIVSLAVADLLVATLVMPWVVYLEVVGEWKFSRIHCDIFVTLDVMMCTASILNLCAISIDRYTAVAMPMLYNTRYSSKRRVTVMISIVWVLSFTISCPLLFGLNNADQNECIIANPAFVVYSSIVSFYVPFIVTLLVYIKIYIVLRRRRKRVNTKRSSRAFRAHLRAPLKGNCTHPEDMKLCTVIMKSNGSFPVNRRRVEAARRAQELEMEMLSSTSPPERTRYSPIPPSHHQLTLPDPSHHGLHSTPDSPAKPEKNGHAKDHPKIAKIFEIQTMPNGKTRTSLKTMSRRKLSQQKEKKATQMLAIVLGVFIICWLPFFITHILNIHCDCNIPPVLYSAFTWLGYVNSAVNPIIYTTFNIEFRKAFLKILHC

[3] = biological target: Somatostatin receptor type 3 (Mus musculus, UniProt P30935); assay: Displacement of [125I]SRIF-28 from mouse recombinant SST3 receptor
Somatostatin receptor type 3 (Mus musculus, UniProt P30935), sequence (P30935 whole entry): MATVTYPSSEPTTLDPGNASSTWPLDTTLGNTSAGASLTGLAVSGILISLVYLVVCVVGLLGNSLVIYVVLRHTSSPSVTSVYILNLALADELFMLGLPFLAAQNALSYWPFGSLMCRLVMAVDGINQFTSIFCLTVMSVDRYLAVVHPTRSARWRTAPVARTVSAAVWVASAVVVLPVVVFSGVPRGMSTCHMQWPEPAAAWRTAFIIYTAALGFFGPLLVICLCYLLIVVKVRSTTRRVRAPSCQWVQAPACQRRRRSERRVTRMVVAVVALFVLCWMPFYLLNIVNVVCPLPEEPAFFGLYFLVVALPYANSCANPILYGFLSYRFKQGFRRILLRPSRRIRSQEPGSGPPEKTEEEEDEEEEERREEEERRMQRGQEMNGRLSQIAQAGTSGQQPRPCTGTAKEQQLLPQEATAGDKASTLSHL
How it was run: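 Radioligand binding on recombinant mouse sst3 receptors with 125I-SRIF28 as tracer; pKD reported, n = 3.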

Homo sapiens [4] = species on record: Homo sapiens; assay: Selectivity for human SST3 over human SST4
Homo sapiens [5] = species on record: Homo sapiens; assay: Selectivity for human SST3 over human SST2
[6] = Apparent terminal half life in rat plasma at 1 mg/kg, iv; type: ADME, organism-based; parameters: dose 1 mg/kg, route intravenous
How it was run: (§1)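 Unlabelled drug dosed intravenously at 1 mg/kg to mice and rats; plasma analysed by LC–MS (LOQ 0.4 ng/ml); apparent terminal half-life computed from plasma levels.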

[7] = biological target: Somatostatin receptor type 1 (Homo sapiens, UniProt P30872); assay: Binding affinity to human SST1 receptor
Somatostatin receptor type 1 (Homo sapiens, UniProt P30872), sequence (P30872 whole entry): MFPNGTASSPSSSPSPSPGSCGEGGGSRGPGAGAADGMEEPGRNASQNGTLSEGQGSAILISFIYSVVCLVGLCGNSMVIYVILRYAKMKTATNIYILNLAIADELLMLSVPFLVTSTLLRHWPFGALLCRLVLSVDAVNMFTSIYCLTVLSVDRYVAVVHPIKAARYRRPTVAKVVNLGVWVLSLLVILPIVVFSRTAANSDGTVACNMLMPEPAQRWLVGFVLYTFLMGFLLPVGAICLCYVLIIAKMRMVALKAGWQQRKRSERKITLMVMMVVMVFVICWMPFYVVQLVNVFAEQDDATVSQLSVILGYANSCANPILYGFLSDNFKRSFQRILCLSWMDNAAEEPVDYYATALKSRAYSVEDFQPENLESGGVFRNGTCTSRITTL

[8] = Inhibition of CYP450; type: ADME
How it was run: (§2)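 Inhibition of the five principal human cytochrome P450 isoenzymes screened by a microplate-based, direct fluorometric assay.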

[9] = biological target: Somatostatin receptor type 2 (Homo sapiens, UniProt P30874); assay: Binding affinity to human SST2 receptor
Somatostatin receptor type 2 (Homo sapiens, UniProt P30874), sequence (P30874 whole entry): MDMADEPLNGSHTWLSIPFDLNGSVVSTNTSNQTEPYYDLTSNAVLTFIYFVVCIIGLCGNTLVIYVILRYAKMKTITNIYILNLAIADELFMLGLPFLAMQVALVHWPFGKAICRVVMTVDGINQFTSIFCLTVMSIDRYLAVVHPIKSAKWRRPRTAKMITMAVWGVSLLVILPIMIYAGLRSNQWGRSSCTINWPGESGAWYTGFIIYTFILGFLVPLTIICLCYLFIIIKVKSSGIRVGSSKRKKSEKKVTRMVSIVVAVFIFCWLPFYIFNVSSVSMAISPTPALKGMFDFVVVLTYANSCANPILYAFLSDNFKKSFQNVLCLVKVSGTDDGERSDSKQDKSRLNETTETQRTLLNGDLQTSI

[10] = Ratio of drug level in brain to plasma in rat at 3 mg/kg, po after 1 hr by LC-MS based method; type: ADME, organism-based; parameters: dose 3 mg/kg, route oral; details: brain and plasma
How it was run: (§3)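 Mice and rats dosed orally at 3 mg/kg with unlabelled drug; plasma and brain sampled 1 h after dosing and analysed by LC–MS (LOQ 0.4 ng/ml plasma, 2 ng/g brain); brain/plasma ratio calculated.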

[11] = biological target: T2, Alpha-1A adrenergic receptor (Homo sapiens, UniProt P35348); assay: Binding affinity to Alpha-1A adrenergic receptor
T2 sequence (P35348 whole entry): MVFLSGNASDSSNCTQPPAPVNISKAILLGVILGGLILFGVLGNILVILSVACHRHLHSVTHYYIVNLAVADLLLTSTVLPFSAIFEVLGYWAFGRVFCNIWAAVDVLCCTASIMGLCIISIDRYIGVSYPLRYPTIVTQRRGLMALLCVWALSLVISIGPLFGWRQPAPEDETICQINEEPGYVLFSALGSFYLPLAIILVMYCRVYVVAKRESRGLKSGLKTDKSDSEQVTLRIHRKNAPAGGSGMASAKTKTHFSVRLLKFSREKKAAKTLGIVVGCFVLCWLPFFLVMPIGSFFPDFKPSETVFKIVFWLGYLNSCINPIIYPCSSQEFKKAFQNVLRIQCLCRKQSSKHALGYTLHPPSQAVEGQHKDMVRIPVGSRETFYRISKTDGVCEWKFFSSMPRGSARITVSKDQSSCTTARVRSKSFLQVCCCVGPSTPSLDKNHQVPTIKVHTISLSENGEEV

[12] = biological target: Somatostatin receptor type 4 (Homo sapiens, UniProt P31391); assay: Binding affinity to human SST4 receptor
Somatostatin receptor type 4, sequence (P31391 whole entry): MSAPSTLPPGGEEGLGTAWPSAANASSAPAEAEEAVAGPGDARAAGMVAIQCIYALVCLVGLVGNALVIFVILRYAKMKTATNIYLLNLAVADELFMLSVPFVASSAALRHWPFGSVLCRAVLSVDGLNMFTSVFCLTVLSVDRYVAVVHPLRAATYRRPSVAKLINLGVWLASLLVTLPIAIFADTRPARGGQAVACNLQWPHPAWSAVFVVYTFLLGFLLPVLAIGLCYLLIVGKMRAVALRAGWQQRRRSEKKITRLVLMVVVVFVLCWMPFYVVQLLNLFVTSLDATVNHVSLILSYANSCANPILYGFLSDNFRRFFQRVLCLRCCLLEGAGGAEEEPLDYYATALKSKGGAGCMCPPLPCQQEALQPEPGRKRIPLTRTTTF

[13] = Oral bioavailability in rat at 3 mg/kg; type: ADME, organism-based; details: in vivo
How it was run: (§4)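 Unlabelled drug given orally (3 mg/kg) and intravenously (1 mg/kg) to mice and rats; plasma quantified by LC–MS (LOQ 0.4 ng/ml); absolute bioavailability estimated from the two routes.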

Homo sapiens [14] = species on record: Homo sapiens; assay: Selectivity for human SST3 over human SST1
[15] = biological target: T3, 5-hydroxytryptamine receptor 2C (Homo sapiens, UniProt P28335); assay: Binding affinity to 5HT2C receptor
T3 sequence (P28335 whole entry): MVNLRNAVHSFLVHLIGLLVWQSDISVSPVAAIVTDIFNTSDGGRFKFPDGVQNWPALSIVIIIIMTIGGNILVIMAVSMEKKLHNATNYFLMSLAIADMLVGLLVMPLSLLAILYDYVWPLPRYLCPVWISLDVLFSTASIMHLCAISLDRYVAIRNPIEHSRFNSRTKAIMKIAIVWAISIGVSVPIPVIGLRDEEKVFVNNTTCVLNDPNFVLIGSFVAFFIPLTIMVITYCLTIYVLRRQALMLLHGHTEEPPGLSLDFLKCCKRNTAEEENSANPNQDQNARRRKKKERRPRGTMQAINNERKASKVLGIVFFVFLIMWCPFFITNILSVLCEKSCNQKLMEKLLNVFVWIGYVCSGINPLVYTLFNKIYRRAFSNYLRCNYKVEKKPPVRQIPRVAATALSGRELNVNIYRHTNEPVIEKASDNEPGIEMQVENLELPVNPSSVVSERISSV

[16] = Apparent terminal half life in mouse plasma at 1 mg/kg, iv; type: ADME, organism-based; parameters: dose 1 mg/kg, route intravenous; how it was run: as §1
[17] = biological target: Somatostatin receptor type 5 (Homo sapiens, UniProt P35346); assay: Binding affinity to human SST5 receptor
Somatostatin receptor type 5, sequence (P35346 whole entry): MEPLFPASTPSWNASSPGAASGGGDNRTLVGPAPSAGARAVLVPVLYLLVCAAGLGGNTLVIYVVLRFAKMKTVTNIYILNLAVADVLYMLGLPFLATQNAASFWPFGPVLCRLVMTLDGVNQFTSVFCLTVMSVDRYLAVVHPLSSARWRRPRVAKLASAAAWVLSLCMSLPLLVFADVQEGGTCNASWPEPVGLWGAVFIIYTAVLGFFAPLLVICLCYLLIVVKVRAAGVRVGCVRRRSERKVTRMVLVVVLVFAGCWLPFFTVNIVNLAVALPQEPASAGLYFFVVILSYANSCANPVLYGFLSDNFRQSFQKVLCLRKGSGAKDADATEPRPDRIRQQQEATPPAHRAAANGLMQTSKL

Cytochrome P450 2D6 = Cytochrome P450 2D6 (Homo sapiens, UniProt P10635); assay: Inhibition of CYP2D6; type: ADME; how it was run: as §2
Cytochrome P450 2D6, sequence (P10635 whole entry): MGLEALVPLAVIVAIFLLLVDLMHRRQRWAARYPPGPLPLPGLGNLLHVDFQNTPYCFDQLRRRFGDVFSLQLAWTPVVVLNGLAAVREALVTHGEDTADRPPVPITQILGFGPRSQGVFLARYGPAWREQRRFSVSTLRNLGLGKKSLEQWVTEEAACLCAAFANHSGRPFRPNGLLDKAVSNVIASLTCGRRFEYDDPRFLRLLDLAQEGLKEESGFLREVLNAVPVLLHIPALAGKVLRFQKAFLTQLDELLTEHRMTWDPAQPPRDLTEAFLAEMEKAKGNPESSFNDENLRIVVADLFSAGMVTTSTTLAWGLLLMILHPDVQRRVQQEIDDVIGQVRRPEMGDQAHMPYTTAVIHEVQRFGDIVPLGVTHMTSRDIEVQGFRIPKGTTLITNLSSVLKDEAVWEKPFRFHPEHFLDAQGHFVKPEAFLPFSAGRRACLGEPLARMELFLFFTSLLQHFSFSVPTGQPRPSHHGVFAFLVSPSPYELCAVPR

[18] = Ratio of drug level in brain to plasma in mouse at 3 mg/kg, po after 1 hr by LC-MS based method; type: ADME, organism-based; parameters: dose 3 mg/kg, route oral; details: brain and plasma; how it was run: as §3
[19] = biological target: T1, Somatostatin receptor type 3; assay: Antagonist activity at human recombinant SST3 receptor expressed in CHO cells assessed as inhibition of SRIF14-induced cAMP accumulation; type: functional, cell-based
How it was run: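 cAMP-based functional assay with human recombinant sst3 receptors expressed in CHO cells; test agent's antagonism of SRIF-14 response measured, pKB derived; n = 6.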

[20] = Oral bioavailability in mouse at 3 mg/kg; type: ADME, organism-based; details: in vivo; how it was run: as §4
Homo sapiens [21] = species on record: Homo sapiens; assay: Selectivity for human SST3 over human SST5
[22] = biological target: Somatostatin receptor type 2 (Rattus norvegicus, UniProt P30680); assay: Displacement of [125I]SRIF-14 from rat cortex membrane SST2 receptor
Somatostatin receptor type 2 (Rattus norvegicus, UniProt P30680), sequence (P30680 whole entry): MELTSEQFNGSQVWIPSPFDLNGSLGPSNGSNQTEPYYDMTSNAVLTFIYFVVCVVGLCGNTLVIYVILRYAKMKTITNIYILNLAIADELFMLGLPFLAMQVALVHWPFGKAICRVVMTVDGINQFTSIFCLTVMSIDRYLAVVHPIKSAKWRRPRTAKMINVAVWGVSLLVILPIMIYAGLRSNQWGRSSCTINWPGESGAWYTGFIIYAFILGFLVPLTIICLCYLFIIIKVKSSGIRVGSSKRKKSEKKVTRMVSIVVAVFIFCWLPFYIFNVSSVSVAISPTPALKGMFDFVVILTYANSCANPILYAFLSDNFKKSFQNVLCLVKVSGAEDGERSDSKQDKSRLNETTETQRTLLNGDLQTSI

T1 sequence (P32745 whole entry): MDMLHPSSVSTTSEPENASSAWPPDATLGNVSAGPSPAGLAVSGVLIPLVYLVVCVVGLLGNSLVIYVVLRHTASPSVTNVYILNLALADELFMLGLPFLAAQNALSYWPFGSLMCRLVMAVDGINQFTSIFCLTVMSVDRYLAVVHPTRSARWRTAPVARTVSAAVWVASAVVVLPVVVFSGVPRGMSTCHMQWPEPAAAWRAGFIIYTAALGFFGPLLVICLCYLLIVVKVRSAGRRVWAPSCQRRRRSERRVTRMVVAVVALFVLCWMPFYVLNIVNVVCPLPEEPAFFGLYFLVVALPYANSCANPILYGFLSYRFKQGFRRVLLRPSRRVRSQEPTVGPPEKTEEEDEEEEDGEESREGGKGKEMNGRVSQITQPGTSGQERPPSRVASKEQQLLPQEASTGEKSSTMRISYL
Somatostatin receptor type 1 (Rattus norvegicus, UniProt P28646), sequence (P28646 whole entry): as the sequence (P30872 whole entry) above, with S8P, S11T, P16S, S20G, G25V, G26C, A32S, A45S, T385A, T389S counted along it

COc1ccc(C[C@H](C)CN2C[C@@H]3CCCC[C@@H]3[C@H](C(=O)N3CCN(c4ccc(F)c(F)c4)CC3)C2)cn1.O=C(O)/C=C/C(=O)O
Kd [1]: 7.08 nM | Kd [2]: 589 nM | Activity (V79): Non-toxic | Kd (D(2) dopamine receptor): 741 nM | Kd [3]: 4.9 nM | Ratio (Homo sapiens [4]): 21 | Ratio (Homo sapiens [5]): > 150 | half-life [6]: 5.6 h | Kd [7]: 2040 nM | IC50 [8]: > 10000 nM | Kd [9]: 4570 nM | Kp at 1 h [10]: 0.4 | Kd [11]: 692 nM | Kd [12]: 148 nM | bioavailability [13]: 21% | Ratio (Homo sapiens [14]): > 100 | Kd [15]: 427 nM | half-life [16]: 1.5 h | Kd [17]: 1120 nM | IC50 (Cytochrome P450 2D6): 6500 nM | Kp at 1 h [18]: 2.4 | pKb [19]: 7.88 | bioavailability [20]: 15% | Ratio (Homo sapiens [21]): > 150 | Kd [22]: 115 nM

— ChEMBL document CHEMBL1154945, “Decahydroisoquinoline derivatives as novel non-peptidic, potent and subtype-selective somatostatin sst(3) receptor antagonists” (Bioorg Med Chem Lett, 2010)
